Shown are actives, neighbours in structure and some others; about 2% of the full set was active somewhere.
Apaf-1 inh: inhibitors of human Apaf-1 apoptosome, primary screen, biochemical, DEVD-Rh110 fluorescence, uHTS. inhibition, % at 20 µM. AID 489030, 2010. 0.71% of 330,000 active. reconstituted apoptosome caspase-3 activity; active = inhibition of at least 40% at 20 µM;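 also: plate controls were DMSO wells for no effect and DEVD-CHO caspase inhibitor wells for full effect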
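System: reconstituted apoptosome with Apaf-1, cytochrome c, caspase-9, procaspase-3, dATP; Signal: Rh110 fluorescence intensity; Schedule: 30 min compound preincubation, 50 min activation, room temperature; Reagent: cytochrome c trigger plus (Z-DEVD)2-Rh110 caspase-3 substrate.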
GSTO1 counter: inhibitors of recombinant GSTO1, primary screen, counter-screen for RBBP9 inhibitor project, biochemical, fluorescence polarization. Glutathione S-transferase omega-1 (Homo sapiens), P78417. activity-based probe fluorescence polarization. inhibition, % at 5.96 µM. 1.1% of 300,000 active. AID 1974, 2009;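 active = inhibition above the campaign mean inhibition plus 3 SD, cut at about 35% in these data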;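 also: 0% = GSTO1-1 with DMSO and 100% = wells lacking GSTO1-1 enzyme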
Target sequence (P78417 whole entry, looked up): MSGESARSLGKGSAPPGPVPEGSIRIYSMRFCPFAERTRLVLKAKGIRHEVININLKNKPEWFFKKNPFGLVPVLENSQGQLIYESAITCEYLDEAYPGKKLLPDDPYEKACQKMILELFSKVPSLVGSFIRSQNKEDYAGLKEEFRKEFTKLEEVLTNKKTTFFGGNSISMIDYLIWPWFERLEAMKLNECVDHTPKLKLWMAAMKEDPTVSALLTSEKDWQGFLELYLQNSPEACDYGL
PP5 primary: PP5 phosphatase inhibitors, primary screen, biochemical, fluorescence; 0.18% of 320,000 active; Serine/threonine-protein phosphatase 5 (Homo sapiens), P53041; inhibition, % at 6.7 µM; purified PP5c, OMFP substrate fluorescence;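 active = inhibition above the campaign's mean inhibition across all tested compounds plus 3 SD, cut at about 9.5% in these data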;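 also: 0% = DMSO only and 100% = 100 µM cantharidin control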
UCH37 DUB inh: inhibitors of human UCH37 deubiquitinase, primary screen, biochemical, Ub-AMC cleavage, fluorescence; Ubiquitin carboxyl-terminal hydrolase isozyme L5 (Homo sapiens), Q9Y5K5; purified proteasome/UCH37; inhibition, % (no concentration beside the values); 0.33% of 330,000 active; AID 588478, 2011;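 active = mean inhibition over replicate wells above about 20%, limit read from the data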;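 also: 0% = compound-free wells with enzyme and 100% = wells lacking proteasome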
Target sequence (Q9Y5K5 whole entry, looked up): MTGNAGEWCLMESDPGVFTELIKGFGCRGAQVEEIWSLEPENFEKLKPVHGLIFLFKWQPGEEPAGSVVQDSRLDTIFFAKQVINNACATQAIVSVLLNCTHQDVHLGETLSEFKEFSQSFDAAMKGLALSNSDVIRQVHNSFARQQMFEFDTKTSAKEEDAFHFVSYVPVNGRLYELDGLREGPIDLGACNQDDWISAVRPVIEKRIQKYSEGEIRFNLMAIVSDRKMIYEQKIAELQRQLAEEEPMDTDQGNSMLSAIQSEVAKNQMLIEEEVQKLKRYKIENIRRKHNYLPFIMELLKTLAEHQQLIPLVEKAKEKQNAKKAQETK
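Assay system: Proteasome-bound UCH37. Buffer or medium: pH 7.4 Tris-HCl (50 mM) with ovalbumin, ATP-MgCl2, DTT. Incubation: 30 min preincubation with enzyme, 25 min cleavage at room temperature. Measured by: fluorescence, ex 355 nm, em 460 nm. Read-out basis: percent inhibition. Control set: wells without proteasome as full block, compound-free enzyme plus substrate as uninhibited.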
PAD4 inh: human PAD4 inhibitors, primary screen, biochemical, fluorescence polarization, 1536-well format. Protein-arginine deiminase type-4 (Homo sapiens), Q9UM07. recombinant PAD4, RCA probe fluorescence polarization. inhibition, % at 6.36 µM. 0.41% of 330,000 active. AID 485272, 2010;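 active = percent inhibition above a cutoff equal to the mean of all tested compounds plus 3 SD, cut at about 15% in these data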;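 also: 0% = PAD4 with RCA probe and DMSO and 100% = probe without PAD4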
Fh CTSL1 inh: Fasciola hepatica cathepsin L1 inhibitors, primary screen, counter-screen for PFM18AAP inhibitor project, biochemical, QFRET, fluorogenic peptide substrate | recombinant F. hepatica cathepsin L1, Z-Leu-Arg-MCA fluorescence | inhibition, % at 5.96 µM | 0.49% of 300,000 active;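 active = inhibition above the mean of all tested compounds plus 3 SD, set per screening campaign, cut at about 17% in these data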;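 also: 0% = plate median of test compound wells and 100% = 1 µM Z-Phe-Ala-diazomethylketone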
Starred values were filed as active, the others as inactive; i = inactive; . = no result shown.

SMILES	Apaf-1 inh	GSTO1 counter	PP5 primary	UCH37 DUB inh	PAD4 inh	Fh CTSL1 inh
COc1ccc(CNC(=O)Oc2ccccc2)cc1Cl	2	4	-1	7	-4	19*
CCOc1cc(/C=C\c2nc(O)c([N+](=O)[O-])c(=O)[nH]2)ccc1OC(C)C	8	-5	0	16	0	-3
CCOC(=O)CC(=O)CSc1nnc2sc3ccccc3n12	18	-1	-2	4	2	41*
Cn1c(=NN=Cc2ccccn2)sc2ccccc21	.	.	.	7	.	.
CCOC(=O)c1c(-c2ccco2)csc1NC(=O)COC(=O)c1cnc(C)cn1	17	14	1	-4	-11	31*
COc1ccc(NC(=O)[C@@H]2[C@@H]3C(=O)N(C4CCCCC4)C(=O)[C@@H]3C3c4ccccc4C=CN32)cc1 (some centres not stated)	51*	-2	2	11	-21	-2
COc1ccc(C=NNC(=O)CNC(=O)c2ccncc2)cc1OC	.	.	.	5	.	.
O=C(NC1CCCCC1)c1cc([N+](=O)[O-])ccc1N1CCCC1	12	4	0	6	-2	34*
CNc1ccc(Br)cc(C(=O)/C=C/c2ccc(OC)cc2)c1=O	30	28	3	7	-4	3
Cc1ccc(NC(=O)C(=O)NNC(=O)c2cccs2)cc1	-3	6	-1	9	2	-2
CC(=NNc1ccc([N+](=O)[O-])cc1[N+](=O)[O-])C(C)(C)C(C(=O)O)C(=O)O	.	.	.	17	.	.
Cc1cc(/C=N/NC(N)=S)c(C)n1-c1ccc(Br)cc1	2	1	2	.	-7	42*
CCN(CC)c1ccc2c(C)c(Cl)c(=O)oc2c1	15	5	1	-442	-2	1
CC(=O)Nc1ccc2ccccc2c1	-21	3	3	1	1	-1
COc1ccc(NC(=O)C(=O)NNC(=O)c2cccs2)cc1	-13	-1	0	7	-2	19*
C=CCc1ccc(OCCOc2ccc(C=Nn3cnnc3)cc2OCC)c(OC)c1	.	.	.	1	.	.
COc1ccc(Cl)cc1NC(=S)NNC(=O)CC(C)C	-7	0	0	0	1	27*
COc1cc(Oc2ccccc2)nc(N)n1	1	2	5	3	-2	30*
CC(=NNC(=O)c1ccc(NN=C(C)c2ccc(O)cc2)cc1)c1ccc(O)cc1	.	.	.	-49	.	.
Cc1ccc2[nH]c3c(=O)n(CC(=O)NCc4ccco4)ncc3c2c1	-12	36*	1	-5	-1	1
O=C(CSc1nncc(=O)[nH]1)Nc1cccc([N+](=O)[O-])c1	11	35*	0	3	3	13
CN(C)c1ccc(O)c2c1CC1CC3[C@@H](N(C)C)C(=O)C(C(N)=O)C(=O)[C@]3(O)C(=O)C1C2=O (some centres not stated)	-4	.	.	5	1	.
Clc1ccc(CONc2ncnc3nonc23)c(Cl)c1	8	8	2	5	1	18*
NC(=S)N/N=C/c1ccc(Br)o1	-19	9	-2	.	0	17*
CCCn1c(SCC(=O)Nc2ccc(Cl)cn2)nnc1C1CC1	-6	-6	3	-1	-4	-2
SMILES	Apaf-1 inh	GSTO1 counter	PP5 primary	UCH37 DUB inh	PAD4 inh	Fh CTSL1 inh
CCn1c(C(C#N)=C(O)CCc2ccccc2)nc2ccccc21	.	.	.	-98	.	.
CC(=O)[C@H]1[C@H](c2cccc(Cl)c2)C(C#N)(C#N)[C@@H]2c3ccccc3C=CN21	56*	-10	2	.	-26	-14
CN(C)c1ccc(C(=O)c2ccccc2C(=O)O)c(O)c1	2	-1	3	23*	-5	8
CCCCN1C(=O)Cc2c1nc(N)c1c(N)nc(N(CCC)CCC)c(C#N)c21	.	73*	15*	-54	-14	7
Nc1c(C(=O)NN=Cc2cccnc2)oc2nc(-c3ccccc3)cc(-c3ccco3)c12	.	.	.	-17	.	.
COc1ccccc1-c1cc(C(=O)NN=Cc2ccc(C)s2)c2ccccc2n1	.	.	.	4	.	.
N#C/C(=C(/O)CSc1ccccn1)c1nc2ccccc2s1	3	20	0	16	-44	11
Cc1ccccc1N1C(=O)C(Cl)=C(N2CCOCC2)C1=O	-1	-2	-2	2	2	2
Cn1c(=O)[nH]c(=O)c2c1nc(SCCC(=O)O)n2Cc1cccc(Br)c1	-2	-3	0	.	-11	0
CC(=O)Nc1ccccc1-c1ccc(C)o1	-4	6	0	-1	1	1
CCC(O)CC(C(=O)NNc1ccccc1)C(=O)NNc1ccccc1 (configuration not stated)	1	4	0	30*	-3	-7
CC(C)Oc1ccc(C(=O)NN=Cc2ccc(-c3ccc(S(=O)(=O)Nc4ncccn4)cc3)o2)cc1	.	.	.	-47	.	.
Oc1cc2c(cc1O)C1c3ccc(O)c(O)c3OCC1(O)C2 (configuration not stated)	12	49*	5	3	3	-5
COc1cc(C2Nc3cccc4cccc(c34)N2)ccc1OC(C)=O	20	53*	3	6	-5	-1
C=CCn1c(C)cc(C(=O)CSc2nnc(NCc3ccccc3)s2)c1C	.	-3	12*	5	1	3
C(=Nc1nccs1)Nc1nccs1	.	.	.	5	.	.
COc1cc(C=NNC(=O)c2cccc([N+](=O)[O-])c2)ccc1OCc1ccccc1	.	.	.	1	.	.
